# A selection: hits, their analogues and other compounds. The true share with any hit is near 3.4%.
# AHR act: human AHR activation. P35869. AHR-responsive luciferase reporter cells, luminescence. activation, % at 5 µM. 2.5% of 320,000 active. AID 2796; in the data active = activation above about 47%;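 note: 0% = vehicle wells and 100% = reference agonist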
# UCH37 inh: human UCH37 deubiquitinating enzyme inhibition; Q9Y5K5; purified proteasome/UCH37, Ub-AMC cleavage fluorescence; inhibition, % (concentration not given with the values); 0.33% of 330,000 active; AID 588478;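 active = mean inhibition over replicate wells above about 20%, limit read from the data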;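 note: 0% = compound-free wells with enzyme and 100% = wells lacking proteasome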
# Target sequence (Q9Y5K5 whole entry, looked up): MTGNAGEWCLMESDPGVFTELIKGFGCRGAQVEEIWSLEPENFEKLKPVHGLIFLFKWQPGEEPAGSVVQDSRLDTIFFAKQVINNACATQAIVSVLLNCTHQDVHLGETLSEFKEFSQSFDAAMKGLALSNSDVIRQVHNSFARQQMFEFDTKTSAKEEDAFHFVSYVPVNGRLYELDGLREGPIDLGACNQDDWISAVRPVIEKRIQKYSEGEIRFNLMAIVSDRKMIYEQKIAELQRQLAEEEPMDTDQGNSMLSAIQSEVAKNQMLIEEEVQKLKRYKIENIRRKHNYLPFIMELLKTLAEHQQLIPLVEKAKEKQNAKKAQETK
#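 System: Proteasome-associated human UCH37 deubiquitinase; Input: 0.15 nM proteasome in added enzyme buffer; Also added: Ub-AMC substrate from 1 µM stock; Incubation: 30 min compound-proteasome preincubation then 25 min substrate reaction, room temperature; Detection: fluorescence, ex 355 nm, em 460 nm; Read-out: % inhibition of Ub-AMC cleavage fluorescence; Benchmarks: no-proteasome and no-compound wells.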
# Arrestin-AP2 inh: inhibitors of human beta-arrestin and AP2 interaction; FITC-arrestin peptide / GST-AP2 beads, flow cytometry; AP2 beta2 appendage carries R879A mutation; inhibition, % at 10 µM; 0.31% of 340,000 active; AID 504490;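 active = inhibition above a set limit, near 3 SD of compounds lacking own fluorescence, cut at about 54% in these data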;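 note: plate controls were DMSO wells for no effect and 5 µM unlabelled arrestin peptide for full effect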
#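 System: GST-AP2 R879A glutathione beads. Medium: PBS with 0.05% Tween 20 and 0.1% BSA. Also added: FITC-arrestin peptide, 50 nM. Incubation: 12 min plus 1 h, RT. Measured by: high-throughput flow cytometry of beads, ex 488, em 535 nm. Evaluation: percent drop in bead-associated FITC signal.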
# A3A deaminase: inhibitors of human APOBEC3A DNA deaminase; P31941; recombinant A3A, FAM/TAMRA ssDNA deamination fluorescence; inhibition, % at 20 µM; 0.41% of 330,000 active; AID 493011;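 active = at least 40% inhibition at 20 µM here, with at most 30% in a related deaminase screen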;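 note: plate controls were A3A with DMSO for no effect and wells lacking A3A enzyme for full effect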
# Target sequence (P31941 whole entry, looked up): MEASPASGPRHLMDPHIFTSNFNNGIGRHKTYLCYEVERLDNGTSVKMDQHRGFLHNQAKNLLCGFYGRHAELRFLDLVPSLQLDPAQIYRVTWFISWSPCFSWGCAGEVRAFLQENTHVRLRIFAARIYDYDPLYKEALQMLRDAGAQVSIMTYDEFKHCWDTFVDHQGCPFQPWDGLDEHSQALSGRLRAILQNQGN
# APOBEC3G inh: APOBEC3G (human) deaminase inhibition; Q9HC16; recombinant A3G, ssDNA deamination FAM/TAMRA fluorescence; inhibition, % at 20 µM; 0.28% of 330,000 active; AID 493012;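 active = inhibition of at least 40% at 20 µM, with no more than 30% in the related APOBEC3A deaminase screen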;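 note: plate controls were DMSO wells with A3G for no effect and wells lacking A3G enzyme for full effect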
# PolyA inh: blocks polyadenylation in yeast reporter cells | S. cerevisiae SKY197-pL101 polyadenylation reporter, beta-gal luminescence; efflux-impaired pdr1/pdr3 knockout yeast; score 100 = 6 SD above DMSO | activity score, % at 12 µM | 0.02% of 300,000 active;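 active = lowest replicate activity score at least 50, where 100 means six control SD above control mean; inconclusive = lowest score under 50 but half or more replicates reach 50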;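 note: yeast exposed to compound for 9 h at 30 °C; higher score means more reporter readthrough which indicates perturbed polyadenylation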
# * = called active by the depositor; i = inactive; ? = inconclusive; . = no result shown.
SMILES,AHR act,UCH37 inh,Arrestin-AP2 inh,A3A deaminase,APOBEC3G inh,PolyA inh
COc1ccc(C=NNC(=O)CC2N=C(Cc3ccccc3)NNC2=O)cc1OC (configuration not stated),.,5,.,.,.,.
O=c1cc(-c2cccc(Br)c2)oc2cccc(O)c12,49*,2,-1,1,-3,19
Cc1oc(-c2ccccc2F)nc1CS(=O)CC(=O)NCc1ccc2c(c1)OCO2 (configuration not stated),50*,5,3,-1,0,-1
O=[N+]([O-])c1ccccc1C1Nc2cccc3cccc(c23)N1,75*,2,9,-2,-1,-9
COc1ccc(-c2n[nH]c(=S)n2/N=C/c2cccn2C)cc1,70*,.,1,-4,37,-14
COC(=O)c1[nH]c2cc(OC)c(OC)cc2c1NC(=O)c1cccc(OC)c1,62*,0,19,2,-3,19
O=C(O)c1ccc(NN=Cc2cc3cc4c(cc3nc2Cl)OCCO4)cc1,.,5,.,.,.,.
CCOc1ccc(C=NOCC(=O)NCc2cccs2)cc1,.,-2,.,.,.,.
NC(=O)C1CCN(c2nc(-c3ccccc3Br)cs2)CC1,65*,5,.,1,-8,.
Cc1ccc(NC(=O)NNC(=O)COc2ccc([N+](=O)[O-])cc2)cc1C,4,2,-8,2,2,-6
O=C(Nc1nc2c(ccc3ccccc32)s1)c1ccco1,66*,-60,26,-4,-3,-20
O=C1NC(=Nc2ccccc2)S/C1=C\c1cccs1,72*,4,-4,-4,-8,-1
COC(=O)c1cc(Br)c(=O)n(CCc2ccc(F)cc2)c1,56*,3,-10,-7,-10,-22
CN1/C(=C\C=NNC(=O)c2cccnc2)C(C)(C)c2ccccc21,.,11,.,.,.,.
COc1cccc(C(=O)NN=C2SCC(=O)N2CCc2ccc(OC)c(OC)c2)c1,.,1,.,.,.,.
CC(=O)Nc1sc(NN=Cc2ccco2)nc1-c1cccs1,.,10,.,.,.,.
Cn1c(=O)cc(SCC(=O)N2CCN(c3ccccn3)CC2)c2ccccc21,64*,4,19,0,-2,-1
Cc1ccc(NC(=O)Nc2ncccc2C)cc1,57*,3,2,-2,0,-21
Cn1c(=S)n(/N=C/c2ccc3c(c2)OCO3)c2ccccc21,58*,.,-8,-2,6,.
N#Cc1ccc(OCC(=O)Nc2nc(-c3cccnc3)cs2)cc1,49*,5,-2,-1,-2,.
O=[N+]([O-])c1ccc(Cl)c(S(=O)(=O)Nc2cccc(S(=O)(=O)NC3=NCCC3)c2)c1,52*,3,4,0,3,.
CC(=O)Nc1ccc(N2N=C(C)C(N=Nc3ccccc3)C2=O)cc1 (configuration not stated),50*,11,5,-4,-5,-12
Cn1c2ccc(Cl)cc2c2nc3ccccc3nc21,56*,-10,19,1,-2,-12
Cn1c(Cc2ccccc2)[n+](C)c2ccccc21,-1,1,12,1,-1,-4
O=C(Nc1ccc(-c2nc3c(ccc4ccccc43)o2)cc1)c1ccco1,67*,-139,0,2,-7,-7
SMILES,AHR act,UCH37 inh,Arrestin-AP2 inh,A3A deaminase,APOBEC3G inh,PolyA inh
COc1ccc(OC)c(NC(=O)C(=S)NC2CCCCC2)c1,70*,1,8,-5,-3,-13
Fc1ccccc1Nc1nc(NCc2ccco2)nc(N2CCOCC2)n1,54*,0,19,-3,-6,-24
Cc1nn(C(=O)c2cc3sccc3[nH]2)c(C)c1C,71*,-11,4,-4,-7,-5
CCNc1nc(C)nc2c1oc1ccccc12,14,1,-10,-1,-4,0
NC(=NOCC(=O)Nc1ccccc1)c1nonc1N,.,1,.,.,.,.
Nc1ccc2nc(-c3ccccc3)[nH]c2c1,67*,i,15,-7,-7,-5
O=C(Nc1nc2ccccc2[nH]1)c1cccc(Br)c1,57*,3,-8,-4,-10,-29
CC(CC(=O)NC1CCCCC1)=NNC(=O)COc1ccc(C)cc1Br,.,-1,.,.,.,.
O=c1oc2ccccc2cc1-c1nc2c(s1)CCc1ccccc1-2,71*,-61,-27,-4,-13,-10
CCN1CCN(c2ccc(S(=O)(=O)N3CCCCC3)cc2NC(=O)Cc2ccccc2F)CC1,-1,0,19,3,-14,-11
Cc1ccc(-n2c(N)c(C(=O)N3CCOCC3)sc2=S)cc1,2,9,-2,8,40,-10
Cn1c(N)c(-c2nc3cccnc3n2C)sc1=S,51*,-31,7,2,-6,-17
COC(=O)NN=Cc1cc(Br)ccc1O,.,-7,.,.,.,.
Cc1cccc(NC(=O)Cn2c(O)c(N=NC(=O)c3ccncc3)c3ccccc32)c1,3,4,1,3,-1,12
COc1ccc(C=NNC(=O)CCNc2n[nH]c(=O)[nH]c2=O)c(OC)c1,.,7,.,.,.,.
O=C(Nc1cccc(-c2nc3cccnc3s2)c1)c1ccc(Cl)nc1,68*,-10,-7,5,0,1
CCN(CC)c1ccc(/C=N/NC(=O)c2cc3ccccc3[nH]2)cc1,58*,.,31,-7,1,13
COc1ccc(C(=O)N=c2sc3ccccc3n2C)cc1OC,12,-27,0,1,-1,-23
Cc1cc(NN=Cc2ccncc2)c([N+](=O)[O-])cc1[N+](=O)[O-],.,8,.,.,.,.
CCCC(=NNC(=O)c1ccccc1C)c1ccccc1,.,5,.,.,.,.
O=c1nccc(Nc2ccccc2)[nH]1,0,8,-16,0,-4,5
Cc1ccc(S(=O)(=O)NN=Cc2cccc3nccnc23)cc1,.,5,.,.,.,.
Cc1ccc2nc(-c3cccc(N)c3)oc2c1,17,-171,24,-4,-6,0
Fc1ccc(C2=CC(c3ccco3)n3ncnc3N2)cc1 (configuration not stated),15,-88,-1,2,-6,6
C=CCSc1nnc2c(n1)[nH]c1c(C)cccc12,64*,2,0,3,-1,-28
COc1ccccc1/C(O)=C(\C#N)c1nc2ccccc2[nH]1,48*,-70,6,-5,-9,2
S=c1[nH]nc(CSc2nc3ccccc3s2)n1Cc1ccccc1,9,2,16,-3,8,-25
COc1ccccc1NN=Cc1c(CO)cnc(C)c1O,.,0,.,.,.,.

# Source: PubChem BioAssay (several laboratories)
